From PubChem
Only some compounds are listed: those with a hit (about 3.6% of all), similar ones and a draw of the others.
PAFAH1B3 inh: PAFAH1B3 enzyme inhibitors, primary screen, biochemical, fluorescence polarization, human; recombinant PAFAH1B3, FP-rhodamine probe; inhibition, % at 3.39 µM; Platelet-activating factor acetylhydrolase IB subunit alpha1 (Homo sapiens), Q15102; AID 492972, 2010; hit rate 0.28% among 340,000;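 active = inhibition above the screen-wide average of all tested compounds plus 3 SD, cut at about 25% in these data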;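 note: 0% = enzyme with DMSO only and 100% = wells lacking PAFAH1B3 protein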
Target sequence (Q15102 whole entry, looked up): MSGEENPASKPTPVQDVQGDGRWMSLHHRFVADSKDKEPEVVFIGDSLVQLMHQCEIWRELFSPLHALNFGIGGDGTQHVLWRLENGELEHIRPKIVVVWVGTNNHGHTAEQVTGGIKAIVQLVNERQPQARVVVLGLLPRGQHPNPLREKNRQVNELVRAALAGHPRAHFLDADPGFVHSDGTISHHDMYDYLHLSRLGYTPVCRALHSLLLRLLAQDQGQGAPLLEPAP
PAFAH1B2 inh: PAFAH1B2 enzyme inhibitors, primary screen, biochemical, fluorescence polarization, human; Platelet-activating factor acetylhydrolase IB subunit alpha2 (Homo sapiens), P68402; recombinant PAFAH1B2, FP-rhodamine activity probe; inhibition, % at 3.39 µM; hit rate 1.2% among 340,000; AID 492953, 2010;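 active = inhibition above the mean of all tested compounds plus 3 SD, cut at about 24% in these data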;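 note: 0% = enzyme with DMSO and 100% = wells lacking PAFAH1B2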
Target sequence (P68402 whole entry, looked up): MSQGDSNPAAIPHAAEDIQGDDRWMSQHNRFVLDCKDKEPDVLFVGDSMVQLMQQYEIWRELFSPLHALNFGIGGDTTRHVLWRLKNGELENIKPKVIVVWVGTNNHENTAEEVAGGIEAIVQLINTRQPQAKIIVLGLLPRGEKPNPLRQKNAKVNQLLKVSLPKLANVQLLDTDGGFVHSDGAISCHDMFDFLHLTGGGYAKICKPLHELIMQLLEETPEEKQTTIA
VIM-2 inh: VIM-2 metallo-beta-lactamase inhibitors, primary screen, biochemical, epi-absorbance readout, Pseudomonas aeruginosa enzyme | purified VIM-2, nitrocefin hydrolysis, epi-absorbance fluorescence | inhibition, % at 5.6 µM | hit rate 0.89% among 290,000;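 active = inhibition above the mean of all tested compounds plus 3 SD, cutoff set per screening run, cut at about 7.5% in these data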;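 note: red hydrolysis product quenches plate fluorescence so inhibitors raise well fluorescence; 0% = enzyme with DMSO and 100% = DMSO without enzyme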
pPAFAH inh: pPAFAH enzyme inhibitors, primary screen, biochemical, fluorescence polarization, human; hit rate 1.5% among 330,000; inhibition, % at 3.39 µM; recombinant pPAFAH, FP-rhodamine probe fluorescence polarization; Platelet-activating factor acetylhydrolase (Homo sapiens), Q13093; AID 463082, 2010;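 active = inhibition above the mean inhibition across the screen plus 3 SD, cut at about 25% in these data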;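 note: inhibitors block binding of the rhodamine activity-based probe so polarization drops; 0% = enzyme with DMSO and 100% = wells lacking pPAFAH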
IMP-1 inh: IMP-1 metallo-beta-lactamase inhibitors, primary screen, biochemical, epi-absorbance readout, Pseudomonas aeruginosa enzyme; metallo-beta-lactamase IMP-1 (Pseudomonas aeruginosa); purified IMP-1, nitrocefin hydrolysis, epi-absorbance fluorescence; inhibition, % at 5.6 µM; hit rate 0.45% among 290,000; AID 1556, 2009;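 active = inhibition above the mean plus 3 SD of all compounds in the same screening run, cut at about 4.5% in these data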;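 note: 0% = IMP-1 with DMSO and 100% = DMSO wells lacking enzyme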
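System: Purified IMP-1 | Read-out basis: Percent enzyme inhibition | Controls: IMP-1 with DMSO as 0%, enzyme-free DMSO as 100% | Replicates: One well per compound | Doses: 5.6 µM nominal single concentration | Detection: Epi-absorbance fluorescence, 480 nm excitation, 530 nm emission | Incubation: 25 °C, 15 min preincubation, 25 min reaction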
PAFAH2 inh: PAFAH2 enzyme inhibitors, primary screen, biochemical, fluorescence polarization, human; Platelet-activating factor acetylhydrolase 2, cytoplasmic (Homo sapiens), Q99487; recombinant PAFAH2, FP-rhodamine activity probe; inhibition, % at 3.39 µM; hit rate 0.99% among 340,000;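 active = inhibition above the mean over all tested compounds plus 3 SD, cut at about 30% in these data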;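 note: inhibitors block probe labeling of enzyme so polarization drops; 0% = enzyme with DMSO and 100% = wells lacking PAFAH2 protein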
The depositor's hits bear a star; x = no result given.

SMILES	PAFAH1B3 inh	PAFAH1B2 inh	VIM-2 inh	pPAFAH inh	IMP-1 inh	PAFAH2 inh
O=C(O)CCN1C(=O)/C(=C\c2cccc(OCc3ccccc3)c2)SC1=S	7	27*	0	11	1	-2
COc1ccc(/C=C/C(=O)c2ccccn2)cc1	9	6	9.6*	6	1	-6
O=C(Nc1nc2ccccc2[nH]1)C12CC3CC(CC(C3)C1)C2	0	29*	-5	-3	-4	17
CSC(=Nc1ccccc1)N=C(SCc1ccccc1)N(C)C	8	1	x	x	x	2
CC(C)c1ccc(NC(=O)Cc2ccc(NC3=NC4CS(=O)(=O)CC4S3)cc2)cc1 (configuration not stated)	-1	2	-4	8	-5	9
O=C1[C@H](Cc2ccccc2)NCC=CC[C@H](c2ccc(Cl)cc2)N1Cc1ccccc1	2	27*	x	x	x	-5
CCCc1cc(=O)[nH]c(SCC(=O)NC2CCCc3ccccc32)n1 (configuration not stated)	-3	26*	-1	-1	-2	1
CCc1nc(N=C(N)N)nc2ccccc12	x	x	3	2	-3	x
Cc1ccc(C(=O)Nc2ccc3c(c2)OCO3)cc1S(=O)(=O)N1CCOCC1	-3	2	-1	-2	-3	4
COc1cc(NC(=O)Cn2c(C)cc3ccccc3c2=O)cc(OC)c1OC	6	-3	2	3	1	-11
O=C(Nc1ccc(Cl)cc1)[C@@H]1[C@@H]2C(=O)N(c3ccc4ccccc4c3)C(=O)[C@@H]2[C@H]2C=CC=NN21	4	4	-3	29*	-2	33*
Cc1ccc(NS(=O)(=O)c2ccccc2)c2c1CC(C)(C)O2	-3	2	-3	29*	-3	1
O=C(Nc1ccc(F)cc1F)c1ccc(S(=O)(=O)N2CCCCC2)cc1	9	4	0	3	-1	-2
COc1ccc(-c2cc(C(F)(F)F)nc(SCCC(=O)N3CCCC3)n2)cc1	-8	-12	-1	5	0	-2
CCOC(=O)C1=C(C(=O)OCC)c2ccc(OC)c(OC)c2C1	6	3	x	x	x	5
CN(C)c1ccc(N/C=C/C(=O)c2ccc(F)cc2)cc1	1	2	-3	31*	-3	7
CCC(c1nnc(SCC(=O)Nc2cc(Cl)ccc2C#N)n1C1CCCCC1)N(C)C (configuration not stated)	4	0	5	1	-2	-8
O=C(Cn1ncc2c([nH]c3ccccc32)c1=O)N1CCOCC1	7	4	-1	2	-3	-2
CCOC(=O)c1c(N)sc2c1CCC(CC)C2 (configuration not stated)	-1	3	-4	26*	-3	5
C[C@H]1COC(=O)[C@@H](Cc2ccc(F)cc2)CC/C=C/C[C@@H](CC(=O)N(CCO)Cc2ccccc2)C(=O)N1	4	26*	x	4	x	2
COc1ccccc1N(CC(=O)NCCSCc1cccc(C)c1)S(=O)(=O)c1ccccc1	6	7	-1	9	-1	0
CCOCCCn1c(=N)c(S(=O)(=O)c2ccccc2)cc2c(=O)n3cc(C)ccc3nc21	-2	-3	11*	4	-3	-3
COC(=O)Nc1ccc(S(=O)(=O)N2CCC(C(=O)N3CCC(C)CC3)CC2)cc1	4	3	-1	5	-2	2
CCOc1ccc(Nc2nc(N3CCOCC3)nc(N3CCOCC3)n2)cc1	-3	5	-3	-1	-5	2
CCOP(=O)(OCC)c1ccc2ccc3ccccc3c(=O)c2c1	-2	8	x	4	x	7
SMILES	PAFAH1B3 inh	PAFAH1B2 inh	VIM-2 inh	pPAFAH inh	IMP-1 inh	PAFAH2 inh
COCC(C)n1c(SCC(=O)NC(=O)Nc2ccc3c(c2)OCCO3)nc2ccccc2c1=O (configuration not stated)	6	5	-1	6	5.5*	1
O=C(COC(=O)c1c[nH]c2ccccc12)Nc1cccc(F)c1	9	-1	x	25*	x	81*
Clc1ccc(SCc2cc(-c3ccccc3)no2)cc1	4	42*	-5	-1	-2	1
Cc1cccc(S(=O)(=O)Nc2ccc(-c3nc4ccc(C)cc4s3)cc2)c1	19	-3	-2	33*	-2	-29
CC(NC(=O)C1CCCC1)c1ccc(Br)cc1 (configuration not stated)	3	40*	0	2	0	3
CCOc1ccc(NC(=O)C2=NN(c3ccccc3)C(=O)CC2)cc1S(=O)(=O)N1CCCCC1	1	0	x	1	x	2
O=C(Cn1nnc(-c2ccc(F)cc2)n1)Nc1cccc(S(=O)(=O)N2CCCC2)c1	-5	-1	x	0	x	-1
Cc1ccc(S(=O)(=O)NN2C(=O)/C(=C/c3cccn3C)SC2=S)cc1	x	x	-2	61*	-3	x
Cc1ccc(S(=O)(=O)NCCNc2ccc(Br)c(C)c2)cc1	2	16	x	5	x	2
Cc1ccc(-n2cccc2C(=O)NS(=O)(=O)c2ccc(C)cc2)cc1	0	28*	-2	1	-5	-4
CCN1CCN(c2ccc(S(=O)(=O)N3CCCCC3)cc2NC(=O)/C=C/c2ccc(OC)c(OC)c2)CC1	-2	-8	x	-3	x	10
Cc1ccc(Cl)cc1NC(=O)c1ccc(NC(=O)CCC(=O)O)cc1	-2	3	-4	-1	-3	3
O=C(COC(=O)CCNS(=O)(=O)c1ccccc1)NC(=O)Cc1ccccc1	5	8	x	30*	x	-3
Cc1ccccc1OCC(O)COc1ccccc1C	7	5	x	x	x	5
Cc1ccc(NC(=O)CCN2C(=O)NC3(CCCC3)C2=O)c(C)c1	9	2	x	-2	x	2
O=C(COc1ccc(Cl)cc1)NC1=NN(c2ccccc2)C(=O)C1	5	68*	-3	6	-1	0
CC1(C)N=C(N)N=C(N)N1c1ccc(Oc2ccc(Cl)cc2)c(Cl)c1	10	6	-1	-1	-3	-13
Oc1ccc(N=Nc2ccc3c(c2)OCCO3)c2cccnc12	6	0	-1	33*	-2	0
COc1cccc(CNC(=O)c2ccc(C)c(NC3=NC4CS(=O)(=O)CC4S3)c2)c1 (configuration not stated)	-12	2	-1	0	-2	1
COc1cc(NC(=O)c2cc3sccc3n2C)cc(OC)c1	2	-2	1	-2	6.4*	-7
